# Calls of active or inactive are those of the source. No cut-off for these calls is given here.
# Experiments:
# [1] = molecular target: DNA gyrase subunit B (Mycobacterium smegmatis) (UniProt P0C559); assay: Binding affinity to Mycobacterium smegmatis DNA gyrase B assessed as changing in melting temperature of the protein-ligand complex by differential scanning fluorometry; conditions: Mycolicibacterium smegmatis
# In short: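 His-tagged M. smegmatis GyrB expressed in E. coli BL21(DE3)pLysS and Ni-NTA purified, used at 2 mg/mL. Native protein and protein-ligand complex heated from 25 to 95 °C in 0.1 °C steps with 50X SYPRO orange. Read-out is the Tm shift of the complex relative to native protein.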
# [2] = Cytotoxicity against mouse RAW264.7 cells assessed as inhibition of cell viability at 50 uM incubated for 48 hrs at 37 degC by MTT assay relative to control; assay type: cell-based; conditions: read-out: INH
# In short: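 RAW 264.7 mouse macrophages, 5×10^5 cells per well, exposed to compound for 48 h at 37 °C under 5% CO2. MTT added 4 h before the end. Formazan dissolved in DMSO and absorbance read at 560 nm against blank. Triplicates, run twice.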
# [3] = molecular target: DNA gyrase subunit A/DNA gyrase subunit B (Mycobacterium tuberculosis (strain ATCC 25618 / H37Rv), UniProt P9WG45+P9WG47); assay: Inhibition of DNA gyrase GyrA/GyrB in Mycobacterium tuberculosis incubated for 30 mins assessed as reduction in supercoiling of relaxed relaxed pBR322 DNA by ethidium bromide staining based agarose gel electrophoresis method
# [4] = molecular target: DNA gyrase subunit B (Staphylococcus aureus) (UniProt P0A0K8); assay: Inhibition of Staphylococcus aureus DNA gyrase B assessed as reduction in ATPase activity at 100 uM incubated for 100 mins by inorganic phosphate detection assay
# [5] = system: Mycobacterium tuberculosis; assay: Antimycobacterial activity against Mycobacterium tuberculosis H37Rv assessed as growth inhibition incubated for 7 days by microplate alamar blue assay; assay type: functional; conditions: 168 h
# In short: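 M. tuberculosis H37Rv inoculum from fresh LJ medium, resuspended in 7H9 broth (0.1% casitone, 0.5% glycerol, OADC), set to McFarland No. 1 and diluted 1:20. Two-fold serial compound dilutions in 7H9-S, with growth and sterile controls. Incubated 7 days at 37 °C, then alamar blue overnight. MIC is the lowest concentration preventing the blue-to-pink colour change.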
# [6] = molecular target: DNA gyrase subunit B (Escherichia coli) (UniProt P0AES6); assay: Inhibition of Escherichia coli Inspiralis DNA gyrase B assessed as reduction in ATPase activity at 100 uM incubated for 100 mins by inorganic phosphate detection assay
# [7] = molecular target: DNA gyrase subunit B (Mycobacterium smegmatis, UniProt P0C559); assay: Inhibition of Mycobacterium smegmatis DNA gyrase B expressed in Escherichia coli BL21 (DE3) pLysS cells assessed as reduction in ATPase activity incubated for 100 mins by inorganic phosphate detection assay; set-up: species or system Mycolicibacterium smegmatis
# Sequence of DNA gyrase subunit B (P0C559 whole entry): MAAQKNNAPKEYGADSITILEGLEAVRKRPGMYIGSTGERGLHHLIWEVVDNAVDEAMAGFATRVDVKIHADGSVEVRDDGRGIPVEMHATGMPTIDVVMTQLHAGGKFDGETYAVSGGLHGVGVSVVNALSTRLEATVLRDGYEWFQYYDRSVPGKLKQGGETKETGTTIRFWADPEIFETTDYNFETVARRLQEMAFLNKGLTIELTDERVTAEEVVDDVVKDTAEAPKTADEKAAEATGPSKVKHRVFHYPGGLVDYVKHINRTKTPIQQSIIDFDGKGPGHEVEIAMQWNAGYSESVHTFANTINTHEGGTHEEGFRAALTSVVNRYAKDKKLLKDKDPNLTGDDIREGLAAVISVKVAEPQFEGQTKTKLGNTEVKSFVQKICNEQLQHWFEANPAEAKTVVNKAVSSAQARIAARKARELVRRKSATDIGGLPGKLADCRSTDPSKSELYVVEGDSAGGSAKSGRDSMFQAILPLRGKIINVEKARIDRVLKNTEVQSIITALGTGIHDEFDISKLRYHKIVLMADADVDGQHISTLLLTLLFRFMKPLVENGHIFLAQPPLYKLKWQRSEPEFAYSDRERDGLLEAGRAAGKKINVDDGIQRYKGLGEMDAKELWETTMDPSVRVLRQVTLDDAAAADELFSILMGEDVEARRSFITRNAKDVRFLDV
# Sequence of DNA gyrase subunit A/DNA gyrase subunit B (P9WG45 whole entry): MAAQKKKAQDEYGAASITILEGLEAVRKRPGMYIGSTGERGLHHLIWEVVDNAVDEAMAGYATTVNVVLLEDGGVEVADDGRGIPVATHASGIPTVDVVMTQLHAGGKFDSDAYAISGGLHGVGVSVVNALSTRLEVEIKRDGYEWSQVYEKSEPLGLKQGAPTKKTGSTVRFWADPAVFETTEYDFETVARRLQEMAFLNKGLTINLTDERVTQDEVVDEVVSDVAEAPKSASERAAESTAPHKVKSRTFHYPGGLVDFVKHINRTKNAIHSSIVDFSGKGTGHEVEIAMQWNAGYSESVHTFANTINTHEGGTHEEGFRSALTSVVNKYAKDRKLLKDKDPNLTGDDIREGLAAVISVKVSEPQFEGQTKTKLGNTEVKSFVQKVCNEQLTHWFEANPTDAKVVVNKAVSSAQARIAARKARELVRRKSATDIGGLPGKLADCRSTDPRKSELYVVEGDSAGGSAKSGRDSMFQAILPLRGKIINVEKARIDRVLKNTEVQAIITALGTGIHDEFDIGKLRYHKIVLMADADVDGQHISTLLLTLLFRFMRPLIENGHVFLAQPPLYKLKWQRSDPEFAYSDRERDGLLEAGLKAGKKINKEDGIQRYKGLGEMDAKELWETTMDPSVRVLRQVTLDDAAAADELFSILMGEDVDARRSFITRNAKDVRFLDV
# Sequence of DNA gyrase subunit A/DNA gyrase subunit B (P9WG47 whole entry): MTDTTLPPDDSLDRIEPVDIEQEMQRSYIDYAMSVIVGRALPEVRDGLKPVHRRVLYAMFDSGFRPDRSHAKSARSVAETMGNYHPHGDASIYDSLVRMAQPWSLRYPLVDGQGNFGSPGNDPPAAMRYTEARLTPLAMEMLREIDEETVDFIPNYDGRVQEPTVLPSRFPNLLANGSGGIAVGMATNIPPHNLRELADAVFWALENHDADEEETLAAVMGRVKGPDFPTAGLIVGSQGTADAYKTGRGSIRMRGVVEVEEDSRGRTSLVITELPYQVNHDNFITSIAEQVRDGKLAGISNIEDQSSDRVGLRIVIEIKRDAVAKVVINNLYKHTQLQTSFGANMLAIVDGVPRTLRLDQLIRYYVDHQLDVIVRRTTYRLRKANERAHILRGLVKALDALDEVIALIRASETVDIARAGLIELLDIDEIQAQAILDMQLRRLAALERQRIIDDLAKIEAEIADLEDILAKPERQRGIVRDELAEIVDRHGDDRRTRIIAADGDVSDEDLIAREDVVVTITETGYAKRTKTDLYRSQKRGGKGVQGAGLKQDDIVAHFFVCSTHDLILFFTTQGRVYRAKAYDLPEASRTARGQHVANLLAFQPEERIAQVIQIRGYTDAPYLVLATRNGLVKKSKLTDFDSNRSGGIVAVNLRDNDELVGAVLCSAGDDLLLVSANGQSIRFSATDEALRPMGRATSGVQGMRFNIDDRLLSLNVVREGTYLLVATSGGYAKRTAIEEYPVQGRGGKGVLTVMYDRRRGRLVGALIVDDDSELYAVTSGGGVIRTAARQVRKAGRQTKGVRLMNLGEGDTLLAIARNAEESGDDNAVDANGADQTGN
# Sequence of DNA gyrase subunit B (Mycobacterium smegmatis) (P0C559 2-675 limits assumed): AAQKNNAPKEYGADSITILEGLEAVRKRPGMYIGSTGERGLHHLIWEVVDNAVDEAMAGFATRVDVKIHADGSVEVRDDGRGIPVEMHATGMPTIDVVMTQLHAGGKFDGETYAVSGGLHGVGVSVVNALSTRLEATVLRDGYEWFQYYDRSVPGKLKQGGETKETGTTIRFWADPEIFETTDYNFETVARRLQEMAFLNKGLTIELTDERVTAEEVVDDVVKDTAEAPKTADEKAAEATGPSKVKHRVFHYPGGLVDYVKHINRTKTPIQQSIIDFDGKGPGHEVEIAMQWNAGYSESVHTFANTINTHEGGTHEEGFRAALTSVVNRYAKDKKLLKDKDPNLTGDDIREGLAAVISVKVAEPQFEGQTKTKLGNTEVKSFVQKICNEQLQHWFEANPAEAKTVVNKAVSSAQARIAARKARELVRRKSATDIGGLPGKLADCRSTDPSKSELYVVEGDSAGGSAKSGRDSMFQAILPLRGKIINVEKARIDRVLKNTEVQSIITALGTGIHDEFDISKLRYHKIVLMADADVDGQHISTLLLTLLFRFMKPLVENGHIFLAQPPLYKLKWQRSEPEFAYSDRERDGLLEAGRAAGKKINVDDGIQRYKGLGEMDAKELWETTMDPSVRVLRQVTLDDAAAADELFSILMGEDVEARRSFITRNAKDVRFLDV
# Sequence of DNA gyrase subunit B (Staphylococcus aureus) (P0A0K8 2-644 limits assumed): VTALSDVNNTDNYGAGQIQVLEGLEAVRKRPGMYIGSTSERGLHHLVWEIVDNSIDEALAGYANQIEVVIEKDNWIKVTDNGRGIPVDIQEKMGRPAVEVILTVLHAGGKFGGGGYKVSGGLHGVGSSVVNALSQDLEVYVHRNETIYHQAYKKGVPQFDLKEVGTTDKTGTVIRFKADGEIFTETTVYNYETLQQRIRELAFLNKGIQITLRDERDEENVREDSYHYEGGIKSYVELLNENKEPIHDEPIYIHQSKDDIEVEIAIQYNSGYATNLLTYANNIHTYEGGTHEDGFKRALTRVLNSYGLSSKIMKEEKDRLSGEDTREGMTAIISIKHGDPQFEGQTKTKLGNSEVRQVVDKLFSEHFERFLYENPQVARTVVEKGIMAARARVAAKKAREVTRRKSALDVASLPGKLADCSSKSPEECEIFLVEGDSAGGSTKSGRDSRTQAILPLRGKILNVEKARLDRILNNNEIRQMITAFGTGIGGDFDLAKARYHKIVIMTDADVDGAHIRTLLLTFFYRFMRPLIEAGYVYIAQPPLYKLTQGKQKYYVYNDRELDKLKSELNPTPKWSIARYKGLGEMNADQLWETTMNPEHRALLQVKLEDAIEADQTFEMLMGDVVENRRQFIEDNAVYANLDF
smiles,measurement,setting,value
CCN1CCN(CCCOc2ccc(Nc3c(C(=O)O)cnc4ccc(OC)cc34)cc2)CC1,ΔTm,[1],3.3 °C
same,"cytotoxicity at 48 h, 50 µM",[2],0.66%
same,IC50,[3],0.63 µM
same,inhibition,[4],inactive
same,MIC,[5],3.3 µM
same,inhibition,[6],inactive
same,IC50,[7],0.86 µM
CCOC(=O)c1cnc2ccccc2c1Nc1ccc(OCCCN2CCOCC2)cc1,"cytotoxicity at 48 h, 50 µM",[2],17.7%
same,IC50,[3],7.53 µM
same,MIC,[5],28.7 µM
same,IC50,[7],22.8 µM
CCOC(=O)c1cnc2ccc(F)cc2c1Nc1ccc(OCCCN2CCOCC2)cc1,"cytotoxicity at 48 h, 50 µM",[2],44.1%
same,IC50,[3],7.63 µM
same,MIC,[5],21.7 µM
same,IC50,[7],16.9 µM
CCOC(=O)c1cnc2ccc(C(F)(F)F)cc2c1Nc1ccc(NCCCN2CCN(CC)CC2)cc1,"cytotoxicity at 48 h, 50 µM",[2],20.1%
same,IC50,[3],3.77 µM
same,MIC,[5],1.47 µM
same,IC50,[7],8.82 µM
NNC(=O)c1cnc2ccccc2c1Nc1ccc(NCCCN2CCOCC2)cc1,"cytotoxicity at 48 h, 50 µM",[2],6.48%
same,IC50,[3],22.9 µM
same,MIC,[5],44.9 µM
same,IC50,[7],> 50 µM
NNC(=O)c1cnc2ccc(C(F)(F)F)cc2c1Nc1ccc(NCCCN2CCOCC2)cc1,"cytotoxicity at 48 h, 50 µM",[2],7.94%
same,IC50,[3],19.9 µM
same,MIC,[5],25.6 µM
same,IC50,[7],47.2 µM
COc1ccc2ncc(C(=O)NN)c(Nc3ccc(OCCCN4CCOCC4)cc3)c2c1,"cytotoxicity at 48 h, 50 µM",[2],6.26%
same,IC50,[3],10.4 µM
same,MIC,[5],55.4 µM
same,IC50,[7],10.6 µM
CCOC(=O)c1cnc2ccc(OC)cc2c1Nc1ccc(OCCCN2CCN(CC)CC2)cc1,"cytotoxicity at 48 h, 50 µM",[2],21.6%
same,IC50,[3],6.85 µM
same,MIC,[5],11.6 µM
same,IC50,[7],15.9 µM
CCOC(=O)c1cnc2ccccc2c1Nc1ccc(OCCCN2CCN(CC)CC2)cc1,"cytotoxicity at 48 h, 50 µM",[2],21.4%
same,IC50,[3],23.9 µM
same,MIC,[5],13.5 µM
same,IC50,[7],> 50 µM
NNC(=O)c1cnc2ccc(F)cc2c1Nc1ccc(OCCCN2CCOCC2)cc1,"cytotoxicity at 48 h, 50 µM",[2],13.7%
same,IC50,[3],21.4 µM
same,MIC,[5],28.4 µM
same,IC50,[7],20.9 µM
